Experimental data gathered from unrelated publications.
Protocols differ between the studies behind these lines.
Target: Serine/threonine-protein kinase mTOR (MTOR, Homo sapiens, UniProt P42345)

SMILES	test	setting	endpoint	value
C=CC(=O)N1CCC([C@@H]2CCNc3c(C(N)=O)c(-c4ccc(Oc5ccccc5)cc4)nn32)CC1	enzyme activity, inhibitor	1 µM	inhibition	0%
COc1ccc2[nH]c3c4[nH]c5ccc(OC)cc5c4c4c(c3c2c1)C(=O)NC4=O	binding	1 µM	remaining binding	100%
Cc1cc(O)c(-c2ccc([C@@H](C)CN(C)C)cc2)c2c1[nH]c(=O)c1sccc12	cell-free assay, inhibitor	0.1 µM	inhibition	9.2%
CN1CCN(C(=O)c2ccc(NC(=O)Nc3ccc(N(C)c4ccnc(Nc5ccc(CS(C)(=O)=O)cc5)n4)cc3)cc2)CC1	binding	1 µM	remaining binding	100%
CO[C@@H]1[C@H](N(C)C(=O)c2ccccc2)C[C@H]2O[C@]1(C)n1c3ccccc3c3c4c(c5c6ccccc6n2c5c31)C(=O)NC4	enzyme activity, inhibitor	1 µM	inhibition	0%
COc1ccc2oc(-c3ccc4nc(N)oc4c3)c/c(=N\c3ccccc3NC(=O)CCN)c2c1	cell-free assay	1 µM	remaining signal	7%
CCCCC(=O)Nc1ccc(-c2ccc3ncn(CCC)c(=O)c3c2)cn1	binding, competition with immobilised ligand	0.5 µM	remaining binding	67%
C1=C/COCc2cc(ccc2OCCN2CCCC2)Nc2nccc(n2)-c2cccc(c2)COC/1	binding	0.1 µM	remaining binding	72%
